According to ChEMBL document CHEMBL1123771, “Synthesis and structure-activity relationships of potent new angiotensin converting enzyme inhibitors containing saturated bicyclic amino acids” (J Med Chem, 1987):

Tests used:
[1] = target: T1, Angiotensin-converting enzyme (Rattus norvegicus, UniProt P47820); experiment: Inhibition of rat Angiotensin I converting enzyme (ACE), using Hip-Gly-Gly as synthetic substrate.
T1 sequence (P47820 whole entry): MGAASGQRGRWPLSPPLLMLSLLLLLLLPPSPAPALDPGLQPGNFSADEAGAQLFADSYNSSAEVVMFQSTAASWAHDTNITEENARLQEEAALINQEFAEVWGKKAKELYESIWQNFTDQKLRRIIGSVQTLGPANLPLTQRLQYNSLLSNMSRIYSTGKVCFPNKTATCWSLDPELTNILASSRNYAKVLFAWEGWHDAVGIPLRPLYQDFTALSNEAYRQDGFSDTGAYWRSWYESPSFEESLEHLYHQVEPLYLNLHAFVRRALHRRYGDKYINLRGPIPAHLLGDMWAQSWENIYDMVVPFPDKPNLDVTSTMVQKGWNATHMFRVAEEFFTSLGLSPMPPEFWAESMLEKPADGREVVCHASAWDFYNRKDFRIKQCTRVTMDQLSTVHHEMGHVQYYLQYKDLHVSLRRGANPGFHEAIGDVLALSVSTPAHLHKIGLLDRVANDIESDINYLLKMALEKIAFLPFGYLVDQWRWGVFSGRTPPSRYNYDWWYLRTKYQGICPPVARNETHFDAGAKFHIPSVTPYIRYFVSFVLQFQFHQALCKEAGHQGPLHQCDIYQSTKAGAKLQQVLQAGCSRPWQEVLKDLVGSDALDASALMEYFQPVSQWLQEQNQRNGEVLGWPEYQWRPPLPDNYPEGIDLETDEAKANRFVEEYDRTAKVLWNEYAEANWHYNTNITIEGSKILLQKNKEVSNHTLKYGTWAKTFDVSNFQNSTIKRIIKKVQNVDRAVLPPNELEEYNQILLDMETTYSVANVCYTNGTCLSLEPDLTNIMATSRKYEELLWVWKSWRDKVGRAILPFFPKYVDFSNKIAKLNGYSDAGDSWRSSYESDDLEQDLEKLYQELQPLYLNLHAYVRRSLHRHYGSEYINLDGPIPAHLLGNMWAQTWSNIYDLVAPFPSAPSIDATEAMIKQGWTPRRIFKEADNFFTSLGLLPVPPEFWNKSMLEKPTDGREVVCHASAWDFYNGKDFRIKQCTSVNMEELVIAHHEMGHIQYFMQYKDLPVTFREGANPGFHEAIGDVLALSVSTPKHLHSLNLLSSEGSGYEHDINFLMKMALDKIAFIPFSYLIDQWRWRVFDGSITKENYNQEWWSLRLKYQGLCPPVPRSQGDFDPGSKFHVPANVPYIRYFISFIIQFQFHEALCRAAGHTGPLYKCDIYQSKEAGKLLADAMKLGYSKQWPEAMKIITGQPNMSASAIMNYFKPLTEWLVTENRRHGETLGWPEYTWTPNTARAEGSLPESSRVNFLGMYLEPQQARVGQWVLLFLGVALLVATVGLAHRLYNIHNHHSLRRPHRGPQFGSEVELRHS
Method in brief: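 Radioassay of converting-enzyme activity with Hip-Gly-Gly as substrate; compounds dissolved at 2–5 mg/mL in Me2SO, then diluted to test concentrations in pH 8 buffer (0.05 M Hepes, 0.1 M NaCl, 0.6 M Na2SO4).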

[2] = test system: Rattus norvegicus; experiment: Maximum change in mean aortic blood pressure in conscious renal 2-kidney/1-clip goldblatt hypertensive rat at a dose 30 mg/kg administered orally at 5h; 4 animals tested; assay type: functional, Artery; conditions: route oral
Method in brief: (§1)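 Male Sprague–Dawley rats, 4 weeks old, given a silver clip (0.2-mm gap) on the left renal artery with the other kidney intact. Hypertension developed over 4–8 weeks, then rats (280–320 g) were aortic-cannulated; only those with mean pressure >160 mmHg were used. Oral dosing. One-minute running averages were logged every 30 min. Results are mean ± 1 SEM, from 3–5 rats.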

[3] = test system: Rattus norvegicus; experiment: Mean aortic base line blood pressure in conscious renal 2-kidney/1-clip goldblatt hypertensive rat at a dose 30 mg/kg administered orally; assay type: functional, Artery; conditions: route oral
[4] = test system: Rattus norvegicus; experiment: Mean aortic base line blood pressure in conscious renal 2-kidney/1-clip goldblatt hypertensive rat at a dose 10 mg/kg administered orally; assay type: functional, Artery; conditions: route oral; method in brief: as §1
[5] = test system: Rattus norvegicus; experiment: Mean aortic base line blood pressure in conscious renal 2-kidney/1-clip goldblatt hypertensive rat at a dose 3 mg/kg administered orally; assay type: functional, Artery; conditions: route oral; method in brief: as §1
[6] = test system: Rattus norvegicus; experiment: Maximum change in mean aortic blood pressure in conscious renal 2-kidney/1-clip goldblatt hypertensive rat at a dose 3 mg/kg administered orally at 8h; 5 animals tested; assay type: functional, Artery; conditions: route oral; method in brief: as §1
[7] = test system: Rattus norvegicus; experiment: Maximum change in mean aortic blood pressure in conscious renal 2-kidney/1-clip goldblatt hypertensive rat at a dose 10 mg/kg administered orally at 3 hr; 5 animals tested; assay type: functional, Artery; conditions: route oral; method in brief: as §1
[8] = test system: Rattus norvegicus; experiment: Maximum change in mean aortic blood pressure in conscious renal 2-kidney/1-clip goldblatt hypertensive rat at a dose 30 mg/kg administered orally at 5h; 5 animals tested; assay type: functional, Artery; conditions: route oral; method in brief: as §1
[9] = test system: Rattus norvegicus; experiment: Maximum change in mean aortic blood pressure in conscious renal 2-kidney/1-clip goldblatt hypertensive rat at a dose 30 mg/kg administered orally at 6 h; 4 animals tested; assay type: functional, Artery; conditions: route oral
[10] = test system: Rattus norvegicus; experiment: Maximum change in mean aortic blood pressure in conscious renal 2-kidney/1-clip goldblatt hypertensive rat at a dose 30 mg/kg administered orally at 6 h; 3 animals tested; assay type: functional, Artery; conditions: route oral
Method in brief: (§2)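 Male Sprague–Dawley rats made hypertensive at 4 weeks old by silver clip (0.2-mm gap) on left renal artery, contralateral kidney intact; 4–8 weeks development, cannulated (280–320 g), only mean aortic pressure >160 mmHg used. Oral dosing; 1-min running-average aortic pressure and heart rate logged every 30 min; maximum change from base line, mean ± SEM.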

[11] = test system: Rattus norvegicus; experiment: Maximum change in mean aortic blood pressure in conscious renal 2-kidney/1-clip goldblatt hypertensive rat at a dose 3 mg/kg administered orally at 5h; 4 animals tested; assay type: functional, Artery; conditions: route oral; method in brief: as §1
[12] = test system: Rattus norvegicus; experiment: Mean aortic base line blood pressure in conscious renal 2-kidney/1-clip goldblatt hypertensive rat at a dose 0.3 mg/kg administered orally; assay type: functional, Artery; conditions: route oral
[13] = test system: Rattus norvegicus; experiment: Mean aortic base line blood pressure in conscious renal 2-kidney/1-clip goldblatt hypertensive rat at a dose 3.0 mg/kg administered orally; assay type: functional, Artery; conditions: route oral
[14] = test system: Rattus norvegicus; experiment: Maximum change in mean aortic blood pressure in conscious renal 2-kidney/1-clip goldblatt hypertensive rat at a dose 1.0 mg/kg administered orally at 8h; 4 animals tested; assay type: functional, Artery; conditions: route oral; method in brief: as §1
[15] = test system: Rattus norvegicus; experiment: Maximum change in mean aortic blood pressure in conscious renal 2-kidney/1-clip goldblatt hypertensive rat at a dose 10 mg/kg administered orally at 4 hr; 4 animals tested; assay type: functional, Artery; conditions: route oral; method in brief: as §1
[16] = test system: Rattus norvegicus; experiment: Maximum change in mean aortic blood pressure in conscious renal 2-kidney/1-clip goldblatt hypertensive rat at a dose 0.3 mg/kg administered orally at 5h; 4 animals tested; assay type: functional, Artery; conditions: route oral; method in brief: as §1
[17] = test system: Rattus norvegicus; experiment: Mean aortic base line blood pressure in conscious renal 2-kidney/1-clip goldblatt hypertensive rat at a dose 1.0 mg/kg administered orally; assay type: functional, Artery; conditions: route oral; method in brief: as §1
[18] = test system: Rattus norvegicus; experiment: Maximum change in mean aortic blood pressure in conscious renal 2-kidney/1-clip goldblatt hypertensive rat at a dose 30 mg/kg administered orally at 8h; 3 animals tested; assay type: functional, Artery; conditions: route oral; method in brief: as §2

For `CC(=O)SCC(C)C(=O)N1[C@H](C(=O)O)C[C@@H]2CCCC[C@@H]21` (stereo in doubt; 9b), the IC50 [1] was 35000 nM.
`CC(CSC(=O)c1ccccc1)C(=O)N1[C@H](C(=O)O)C[C@@H]2CCCC[C@@H]21` (stereo partly drawn) showed an IC50 [1] of 540 nM.
For `C[C@H](N[C@@H](CCc1ccccc1)C(=O)O)C(=O)N1[C@H](C(=O)O)C[C@@H]2CCCC[C@@H]21`, the “Mean aortic blood pressure” value [2] was -104 mmHg and the “Mean aortic blood pressure” value [3] was 198 mmHg.
Work on `O=C1SCCC(=O)N2C1CC1CCCCC12` (stereo not drawn) yielded an IC50 [1] of 7 nM.
With `O=C(O)[C@@H]1C[C@@H]2CCCC[C@@H]2N1C(=O)CCS` (stereo in doubt; 8b) the “Mean aortic blood pressure” value [4] was 198 mmHg, the “Mean aortic blood pressure” value [5] was 198 mmHg and the “Mean aortic blood pressure” value [6] was -73 mmHg. The “Mean aortic blood pressure” value [3] was 198 mmHg, the “Mean aortic blood pressure” value [7] was -89 mmHg and the IC50 [1] was 13 nM. For the same compound, the “Mean aortic blood pressure” value [8] was -91 mmHg.
In the case of `CC(=O)SCC(C)C(=O)N1C(=O)C2CCCCC2C1C(=O)O` (stereo not drawn), the IC50 [1] is reported as 300 nM.
`CC(CS)C(=O)N1CC2CCCCC2C1C(=O)O` (stereo not drawn) was tested, and the “Mean aortic blood pressure” value [9] was -50 mmHg and the “Mean aortic blood pressure” value [3] was 152 mmHg.
`CC(CS)C(=O)N1[C@H](C(=O)O)C[C@@H]2CCCC[C@@H]21` (stereo in doubt; 9f) was tested, and the “Mean aortic blood pressure” value [10] was -72 mmHg, the “Mean aortic blood pressure” value ([3]; 30 mg/kg) was 193 mmHg and the IC50 [1] was 5.2 nM.
`C[C@H](CS)C(=O)N1c2ccccc2C[C@H]1C(=O)O` showed an IC50 [1] of 3.7 nM.
`CC(=O)SCCC(=O)N1[C@H](C(=O)O)C[C@@H]2CCCC[C@@H]21` (stereo in doubt; 8c) gave an IC50 [1] of 480 nM.
`CCOC(=O)C(CCc1ccccc1)NC(C)C(=O)N1C(=O)CCC1C(=O)O` (stereo not drawn) was tested, and the IC50 [1] was 63 nM.
In the case of `O=C(O)[C@@H]1CCC(=O)N1C(=O)CCS`, the IC50 [1] is reported as 960 nM.
For `CCOC(=O)[C@H](CCc1ccccc1)N[C@@H](C)C(=O)N1CCC[C@H]1C(=O)O`, the “Mean aortic blood pressure” value [11] was -56 mmHg, the “Mean aortic blood pressure” value [4] was 199 mmHg and the “Mean aortic blood pressure” value [12] was 201 mmHg. For the same compound, the “Mean aortic blood pressure” value [13] was 200 mmHg, the “Mean aortic blood pressure” value [14] was -24 mmHg and the “Mean aortic blood pressure” value [15] was -56 mmHg. The “Mean aortic blood pressure” value [16] was -39 mmHg and the “Mean aortic blood pressure” value [17] was 175 mmHg.
For `CC(CS)C(=O)N1C(=O)CCC1C(=O)O` (stereo not drawn), the “Mean aortic blood pressure” value [18] was -48 mmHg, the “Mean aortic blood pressure” value [3] was 185 mmHg and the IC50 [1] was 9.3 nM.
